This passage reports IC50 results from ChEMBL document CHEMBL1123999, “Synthesis and antiviral activity of certain 4- and 4,5-disubstituted 7-[(2-hydroxyethoxy)methyl]pyrrolo[2,3-d]pyrimidines” (J Med Chem, 1988).

SMILES strings stand for the structures.

The subject of assay [1] is Human betaherpesvirus 5. Description: Inhibitory concentration against human cytomegalovirus (HCMV) in plaque reduction assay. Format: functional, organism-based. In outline: (§1)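 HFF monolayers were infected with the Towne strain of HCMV (plaque-purified isolate P0), about 50 PFU in a 0.2 mL inoculum. Compounds were dissolved in the overlay medium, with 100 μM the highest concentration tested. Plaques were counted. I50 was taken from linear regression of percent inhibition against log concentration. Acyclovir, ganciclovir and vidarabine served as positive controls.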
On the technique in general: In a plaque reduction assay, fewer plaques than in the control indicate reduced infectivity or spread.

In a further assay the test system is HFF. Description: Cytotoxicity against uninfected human foreskin fibroblast(HFF cells). In kind it is functional, cell-based. In outline: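 Uninfected HFF monolayers in the HCMV plaque assay. Drug-induced cytopathology was scored visually at 35- and 60-fold magnification, on a 0 to 4+ scale, on the day of staining for plaque enumeration. I50 was taken from linear regression of percent inhibition against log concentration.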

Assay [2] in a line: Inhibition against human neoplastic cell line(KB cells). Format: functional, cell-based. The conditions noted are these: read-out: I50. Put shortly: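 KB cells (human epidermoid oral carcinoma) grown in MEM with Hanks salts plus 5% fetal bovine serum. Cytotoxicity read as inhibition of radioactive precursor incorporation into DNA, RNA and protein. I50 for each of the three came from linear regression of percent inhibition against log drug concentration, and the three I50s were averaged. Highest concentration tested 100 μM.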

The next assay relates to Human alphaherpesvirus 1. Briefly: Inhibitory concentration against HSV-1 in plaque reduction assay.
Assay [3] can be described thus: Cytotoxicity against uninfected monkey kidney cells (BSC-1). In kind it is functional, cell-based. Particulars: Cercopithecidae. In outline: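 Uninfected BSC-1 (African green monkey kidney) monolayers, grown in MEM with Earle salts plus 10% FBS, in the HSV-1 plaque assay. Cytopathology was scored visually at 35- and 60-fold magnification, on a 0 to 4+ scale, on the day of staining for plaques. I50 was taken from regression of percent inhibition against log concentration.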

Assay [4] is described as follows: Cytotoxicity against human neoplastic cell line(KB cells). Format: functional, cell-based. Particulars: read-out: I50. In outline:
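KB cells (human epidermoid oral carcinoma) grown in MEM with Hanks salts plus 5% fetal bovine serum. Uptake of radioactive precursors into DNA, RNA and protein was measured. I50 values came from linear regression of percent inhibition against log concentration. The three I50 values (DNA, RNA, protein) were averaged. Positive controls were acyclovir, ganciclovir and vidarabine.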

The test system of assay [5] is Human betaherpesvirus 5. Briefly: Inhibitory concentration against human cytomegalovirus (HCMV) in plaque reduction assay at 100 uM concentration. In kind it is functional, organism-based. Particulars: read-out: I50. Put shortly: as §1

For the compound `Nc1ncnc2c1c(I)cn2COCCO`, the IC50 with Human betaherpesvirus 5 [1] is 24 µM; in the assay on HFF, 100 µM; in assay [2] it was 1.2 µM; in the assay on Human alphaherpesvirus 1, 100 µM; in assay [3], greater than 100 µM.
Regarding `OC[C@H]1OC(n2cc(Br)c3cncnc32)[C@H](O)[C@@H]1O` (some centres undefined), the IC50 with Human betaherpesvirus 5 [1] (read-out: I50) was 23 µM; with HFF (read-out: I50), 31 µM.
For `CNc1ncnc2c1ccn2[C@@H]1O[C@H](CO)[C@@H](O)[C@H]1O`, the IC50 in the assay on Human betaherpesvirus 5 [1] is 37 µM; in the assay on HFF, greater than 100 µM.
With `Nc1ncnc2c1c(Br)cn2[C@@H]1O[C@H](CO)[C@@H](O)[C@H]1O`, the values for the IC50 (in the assay with Human betaherpesvirus 5 [1] (read-out: I50); with HFF (read-out: I50); in assay [4]) were 0.5 µM, 4.5 µM and 2.3 µM, respectively.
As for `OC[C@H]1OC(n2cc(Br)c3c(S)ncnc32)[C@H](O)[C@@H]1O` (some centres undefined), the figures for the IC50 in the assay on Human betaherpesvirus 5 [1] and with HFF were 39 µM and greater than 100 µM, respectively.
As to `O=c1[nH]cnc2c1ccn2[C@@H]1O[C@H](CO)[C@@H](O)[C@H]1O` [IMMUNICILLIN H], the figures for the IC50 in the assay with Human betaherpesvirus 5 [1] (read-out: I50) and with HFF (read-out: I50) were 3.5 µM and 10 µM, respectively.
As for `OC[C@H]1O[C@@H](n2ccc3c(S)ncnc32)[C@H](O)[C@@H]1O`, the IC50 with Human betaherpesvirus 5 [1] and in the assay with HFF was greater than 100 µM throughout.
In the case of `OC[C@H]1OC(n2ccc3c(SC4C=CC=CC=C4)ncnc32)[C@H](O)[C@@H]1O` (some centres undefined), the IC50 in the assay on Human betaherpesvirus 5 [1] and with HFF was greater than 100 µM in each case.
On to `CNc1ncnc2c1c(Br)cn2C1O[C@H](CO)[C@@H](O)[C@H]1O` (some centres undefined), for which the IC50 in the assay on Human betaherpesvirus 5 [1] (read-out: I50) and with HFF (read-out: I50) was greater than 100 µM each time.
Regarding `OCCOCn1cc(I)c2c(Cl)ncnc21`, the IC50 (with Human betaherpesvirus 5 [1]; in the assay on HFF; in the assay with Human alphaherpesvirus 1; in assay [3]) was greater than 100 µM each time.
As for `NNc1ncnc2c1ccn2C1O[C@H](CO)[C@@H](O)[C@H]1O` (some centres undefined), the results for the IC50 in the assay with Human betaherpesvirus 5 [1] (read-out: I50) and in the assay on HFF (read-out: I50) were 4 µM and 2 µM, respectively.
The corresponding values for `OC[C@H]1OC(n2cc(Br)c3c(Cl)ncnc32)[C@H](O)[C@@H]1O` (some centres undefined) are 29 µM and 31 µM.
As to `CSc1ncnc2c1c(Br)cn2[C@@H]1O[C@H](CO)[C@@H](O)[C@H]1O`, the IC50 with Human betaherpesvirus 5 [1] and with HFF was greater than 100 µM each time.
On to `CCNc1ncnc2c1c(Br)cn2COCCO`, for which the IC50 in the assay with Human betaherpesvirus 5 [1] is greater than 100 µM; with HFF, greater than 100 µM; in the assay with Human alphaherpesvirus 1, greater than 320 µM; in assay [3] it was greater than 320 µM.
With `OC[C@H]1OC(n2ccc3cncnc32)[C@H](O)[C@@H]1O` (some centres undefined), the IC50 with Human betaherpesvirus 5 [1] came out at 0.4 µM; in the assay with HFF, 2 µM.
As to `Nc1nc2c(ncn2COC(CO)CO)c(=O)[nH]1` [GANCICLOVIR], the IC50 is 8.8 µM in the assay with Human betaherpesvirus 5 [1], greater than 100 µM in the assay with HFF, 3 µM with Human alphaherpesvirus 1 and greater than 100 µM in assay [3].
Take `CCNc1ncnc2c1c(Cl)cn2COCCO`: the IC50 (with Human betaherpesvirus 5 [1]; in the assay on HFF; in the assay with Human alphaherpesvirus 1; in assay [3]) was greater than 100 µM throughout.
In the case of `OC[C@H]1O[C@@H](n2cc(I)c3c(Cl)ncnc32)[C@H](O)[C@@H]1O`, the IC50 in the assay on Human betaherpesvirus 5 [1] (read-out: I50) was 31 µM; with HFF (read-out: I50), 13 µM.
Regarding `CN(C)c1ncnc2c1ccn2COCCO`, the IC50 (with Human betaherpesvirus 5 [1]; with HFF; with Human alphaherpesvirus 1; in assay [3]) was greater than 100 µM in each case.
With `Nc1ncnc2c1ccn2[C@@H]1O[C@H](CO)[C@@H](O)[C@H]1O` [TUBERCIDIN], the IC50 in the assay with Human betaherpesvirus 5 [1] was found to be 0.5 µM; in the assay with HFF it was 0.4 µM; in assay [4] it was 0.6 µM.
Regarding `CNc1ncnc2c1c(Br)cn2COCCO`, the IC50 (in the assay with Human betaherpesvirus 5 [1]; with HFF; with Human alphaherpesvirus 1; in assay [3]) was greater than 100 µM throughout.
As for `Nc1ncnc2c1c(I)cn2[C@@H]1O[C@H](CO)[C@@H](O)[C@H]1O` [IODOTUBERCIDIN], the values for the IC50 (in the assay on Human betaherpesvirus 5 [1] (read-out: I50); with HFF (read-out: I50); in assay [4]) were 0.4 µM, 2 µM and 2.1 µM, respectively.
`OC[C@H]1O[C@@H](n2ccc3c(N4CCCCC4)ncnc32)[C@H](O)[C@@H]1O`: the IC50 with Human betaherpesvirus 5 [1] and with HFF was greater than 100 µM in each case.
Turning to `CN(C)c1ncnc2c1c(Br)cn2C1O[C@H](CO)[C@@H](O)[C@H]1O` (some centres undefined), the IC50 amounted to 16 µM in the assay on Human betaherpesvirus 5 [1] and 10 µM with HFF.
Regarding `CNc1ncnc2c1ccn2COCCO`, the IC50 (in the assay with Human betaherpesvirus 5 [1]; with HFF; with Human alphaherpesvirus 1; in assay [3]) was greater than 100 µM in each case.
In the case of `OCCOCn1cc(Cl)c2c(Cl)ncnc21`, the IC50 (in the assay with Human betaherpesvirus 5 [1]; in the assay on HFF; in the assay on Human alphaherpesvirus 1; in assay [3]) was greater than 100 µM in each case.
Consider `COc1ncnc2c1ccn2COCCO`, for which the IC50 (with HFF; in the assay with Human betaherpesvirus 5 [5]; with Human alphaherpesvirus 1; in assay [3]) was greater than 100 µM throughout.
As for `OCCOCn1cc(Br)c2c(Cl)ncnc21`, the IC50 (with Human betaherpesvirus 5 [1]; in the assay with HFF; in the assay with Human alphaherpesvirus 1; in assay [3]) was greater than 100 µM in each case.
As to `Nc1nc2c(ncn2COCCO)c(=O)[nH]1` [ACYCLOVIR], the IC50 in the assay on Human betaherpesvirus 5 [1] is 63 µM; with HFF, greater than 100 µM; in the assay with Human alphaherpesvirus 1, 2.6 µM; in assay [3], greater than 100 µM.
As to `Nc1ncnc2c1c(Br)cn2COCCO`, the IC50 in the assay with Human betaherpesvirus 5 [1] is 3.9 µM; in the assay with HFF, 100 µM; in assay [4], 100 µM; in the assay with Human alphaherpesvirus 1, 16 µM; in assay [3] it was greater than 100 µM.
`CNc1ncnc2c1c(Cl)cn2COCCO`: the IC50 (in the assay with Human betaherpesvirus 5 [1]; in the assay with HFF; in the assay with Human alphaherpesvirus 1; in assay [3]) was greater than 100 µM each time.
As for `CN(C)c1ncnc2c1ccn2[C@@H]1O[C@H](CO)[C@@H](O)[C@H]1O`, the IC50 in the assay on Human betaherpesvirus 5 [1] (read-out: I50) turned out to be 1.2 µM; in the assay on HFF (read-out: I50), 2 µM.
For `Nc1ncnc2c1c(Cl)cn2[C@@H]1O[C@H](CO)[C@@H](O)[C@H]1O`, the IC50 stood at 4.4 µM in the assay on Human betaherpesvirus 5 [1] (read-out: I50), 10 µM in the assay on HFF (read-out: I50) and 6.5 µM in assay [4].
`Nc1ncnc2c1c(Cl)cn2COCCO`: the IC50 was 16 µM in the assay on Human betaherpesvirus 5 [1]; greater than 100 µM in the assay with HFF; 0.82 µM in assay [2]; 77 µM in the assay with Human alphaherpesvirus 1; greater than 100 µM in assay [3].
For the compound `COc1ncnc2c1ccn2[C@@H]1O[C@H](CO)[C@@H](O)[C@H]1O`, the values for the IC50 in the assay on Human betaherpesvirus 5 [1] (read-out: I50) and in the assay with HFF (read-out: I50) were 10 µM and 46 µM, respectively.
For the compound `C[Se]c1ncnc2c1ccn2C1O[C@H](CO)[C@@H](O)[C@H]1O` (some centres undefined), the IC50 in the assay with Human betaherpesvirus 5 [1] was determined as 4 µM; in the assay with HFF it was 1.5 µM.
